The source made the active and inactive calls.
Assays:
[1] = system: Mus musculus; experiment: Inhibition of 5'-TCTGACRTTCT-X-TCTTRCAGTCT-3'-induced IL12 production in C57BL/6 mouse at 10 mg/kg, sc; type: functional, organism-based; parameters: dose 10 mg/kg
How it was run: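 C57BL/6 mice received antagonist or control 10 mg/kg sc, either with TLR9 agonist 0.25 mg/kg sc or up to 48 h before it. Serum IL-12 was measured 2 h after agonist. Two or three independent experiments; mean ± SEM, Student's t test versus PBS.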

[2] = biological target: T1, Toll-like receptor 9 (Mus musculus) (UniProt Q9EQU3); experiment: Antagonist activity at TLR9 in mouse J774 cells assessed as inhibition of 5'-TCTGACRTTCT-X-TCTTRCAGTCT-3'-induced NF-kappaB activation pretreated for 1 hr; type: functional, cell-based
T1 sequence (whole entry): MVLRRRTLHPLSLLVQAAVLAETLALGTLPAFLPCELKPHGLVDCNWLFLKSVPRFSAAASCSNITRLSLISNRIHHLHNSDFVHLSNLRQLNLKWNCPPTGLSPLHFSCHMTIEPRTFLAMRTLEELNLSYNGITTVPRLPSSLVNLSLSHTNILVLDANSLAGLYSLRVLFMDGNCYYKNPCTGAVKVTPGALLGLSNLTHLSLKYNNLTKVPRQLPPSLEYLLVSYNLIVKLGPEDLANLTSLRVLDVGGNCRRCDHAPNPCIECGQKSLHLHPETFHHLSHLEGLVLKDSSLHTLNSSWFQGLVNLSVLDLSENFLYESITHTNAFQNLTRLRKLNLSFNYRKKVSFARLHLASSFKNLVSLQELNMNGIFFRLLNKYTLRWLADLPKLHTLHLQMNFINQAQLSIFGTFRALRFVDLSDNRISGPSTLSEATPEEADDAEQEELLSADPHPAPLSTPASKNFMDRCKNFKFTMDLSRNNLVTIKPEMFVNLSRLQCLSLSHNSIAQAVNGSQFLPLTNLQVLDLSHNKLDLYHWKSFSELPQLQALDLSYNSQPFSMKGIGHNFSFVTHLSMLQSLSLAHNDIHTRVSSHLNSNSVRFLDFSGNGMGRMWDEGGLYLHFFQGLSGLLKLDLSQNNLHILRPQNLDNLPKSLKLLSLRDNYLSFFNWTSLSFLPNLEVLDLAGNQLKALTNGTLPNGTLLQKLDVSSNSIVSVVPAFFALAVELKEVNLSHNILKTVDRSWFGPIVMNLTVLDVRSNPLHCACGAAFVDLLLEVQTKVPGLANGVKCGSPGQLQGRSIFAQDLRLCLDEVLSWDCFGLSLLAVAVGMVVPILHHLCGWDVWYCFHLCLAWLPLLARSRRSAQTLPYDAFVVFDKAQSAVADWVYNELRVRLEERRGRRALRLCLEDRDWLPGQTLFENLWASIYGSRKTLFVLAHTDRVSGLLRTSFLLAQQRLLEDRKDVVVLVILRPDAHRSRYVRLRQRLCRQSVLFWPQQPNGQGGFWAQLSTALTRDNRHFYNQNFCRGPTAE
How it was run: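 J774 cells at 5×10^6 cells/well were preincubated with antagonist for 1 h. Agonist was then added: TLR9 agonist 1 µg/mL, an RNA-based TLR7/8 agonist, or LPS 100 ng/mL. Antagonist was used at 5–40 µg/mL or at the indicated agonist ratios. Nuclear extracts were taken 1 h after agonist and analysed by EMSA.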

[3] = system: Mus musculus; experiment: Inhibition of 5'-UGCUGUUCUG-X-GUCUUGUCGU-5'-induced IL6 production in C57BL/6 mouse treated 72 hrs before induction at 10 mg/kg, sc; type: functional; settings: C57BL/6, sc, route subcutaneous
How it was run: (§1)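 Female C57BL/6 mice, 6-8 weeks, n = 3, given antagonist 10 mg/kg sc in the right flank. After 72 h, agonist given sc in the left flank: TLR7/8 RNA agonist at 50 mg/kg or TLR9 agonist at 0.25 mg/kg. Serum collected 2 h after agonist by retro-orbital bleeding; cytokines/chemokines by mouse 20-plex Luminex bead assay.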

[4] = biological target: T1, Toll-like receptor 9 (Mus musculus); experiment: Antagonist activity at mouse TLR9 expressed in HEK293 cells assessed as inhibition of 5'-CTATCTGACGTTCTCTGT-3'-induced NF-kappaB activation by SEAP reporter gene assay; type: functional, cell-based
How it was run: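 Mouse TLR9-HEK293 cells were transfected with a SEAP reporter for 6 h. They were then stimulated for 18 h with agonist (0.25 or 0.5 µg/mL) plus increasing antagonist concentrations or set agonist:antagonist ratios. Quanti-Blue read-out, reported as % NF-κB activity with agonist alone as 100%.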

[5] = biological target: T1, Toll-like receptor 9 (Mus musculus); experiment: Antagonist activity at TLR9 in mouse J774 cells assessed as inhibition of 5'-TCTGACRTTCT-X-TCTTRCAGTCT-3'-induced NF-kappaB activation pretreated for 1 hr in presence of increasing levels of 5'-TCTGACRTTCT-X-TCTTRCAGTCT-3'; type: functional, cell-based
How it was run: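 Reversibility test: J774 cells were stimulated with varying doses of TLR9 agonist, with or without a fixed 10 µg/mL antagonist, for 1 h. Nuclear extracts were analysed for NF-κB by EMSA.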

[6] = system: Mus musculus; experiment: Inhibition of 5'-UGCUGUUCUG-X-GUCUUGUCGU-5'-induced KC production in C57BL/6 mouse treated 72 hrs before induction at 10 mg/kg, sc; type: functional; settings: C57BL/6, sc, route subcutaneous; how it was run: as §1
[7] = biological target: T1, Toll-like receptor 9 (Mus musculus); experiment: Agonist activity at mouse TLR9 expressed in HEK293 cells assessed as activation of NF-kappaB at 10 ug/mL by SEAP reporter gene assay; type: functional, cell-based
How it was run: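 HEK293 cells stably expressing mouse TLR9 were transiently transfected with a SEAP reporter for 6 h. Compounds were added at 10 µg/mL for 18 h. SEAP was read with Quanti-Blue substrate and expressed as fold change in NF-κB activity.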

[8] = biological target: T1, Toll-like receptor 9 (Mus musculus); experiment: Antagonist activity at TLR9 in mouse J774 cells assessed as inhibition of 5'-TCTGACRTTCT-X-TCTTRCAGTCT-3'-induced NF-kappaB activation pretreated for 30 mins; type: functional, cell-based
How it was run: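 J774 cells received antagonist at 5, 10 or 20 µg/mL either 30 min before, together with, or 30 min after TLR9 agonist (1 µg/mL). Nuclear extracts were prepared 1 h after agonist addition and NF-κB was assessed by EMSA.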

[9] = system: Mus musculus; experiment: Inhibition of 5'-TCTGACRTTCT-X-TCTTRCAGTCT-3'-induced MIG production in C57BL/6 mouse treated 72 hrs before induction at 10 mg/kg, sc; type: functional; settings: C57BL/6, sc, route subcutaneous
How it was run: (§2)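 Female C57BL/6 mice (n=3) received antagonist 10 mg/kg sc in the right flank. After 72 h, TLR9 agonist 0.25 mg/kg sc was given in the left flank. Serum was taken 2 h after agonist and cytokines/chemokines were measured by Luminex multiplex assay. Representative of at least three experiments.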

[10] = system: Mus musculus; experiment: Inhibition of 5'-TCTGACRTTCT-X-TCTTRCAGTCT-3'-induced IL6 production in C57BL/6 mouse treated 72 hrs before induction at 10 mg/kg, sc; type: functional; settings: C57BL/6, sc, route subcutaneous; how it was run: as §2
[11] = system: Mus musculus; experiment: Inhibition of 5'-UGCUGUUCUG-X-GUCUUGUCGU-5'-induced MIG production in C57BL/6 mouse treated 72 hrs before induction at 10 mg/kg, sc; type: functional; settings: C57BL/6, sc, route subcutaneous; how it was run: as §1
[12] = system: Mus musculus; experiment: Inhibition of 5'-TCTGACRTTCT-X-TCTTRCAGTCT-3'-induced MCP1 production in C57BL/6 mouse treated 72 hrs before induction at 10 mg/kg, sc; type: functional; settings: C57BL/6, sc, route subcutaneous; how it was run: as §2

CO[C@@H]1[C@H](OP(=O)(S)OC[C@H]2O[C@@H](n3ccc(N)nc3=O)C[C@@H]2OP(=O)(S)OC[C@H]2O[C@@H](n3ccc4c(=O)[nH]c(N)nc43)C[C@@H]2OP(=O)(S)OC[C@H]2O[C@@H](n3cc(C)c(=O)[nH]c3=O)C[C@@H]2OP(=O)(S)OC[C@H]2O[C@@H](n3cc(C)c(=O)[nH]c3=O)C[C@@H]2OP(=O)(S)OC[C@H]2O[C@@H](n3ccc(N)nc3=O)C[C@@H]2OP(=O)(S)OC[C@H]2O[C@@H](n3cc(C)c(=O)[nH]c3=O)C[C@@H]2OP(=O)(S)OC[C@H]2O[C@@H](n3ccc(N)nc3=O)C[C@@H]2OP(=O)(S)OC[C@H]2O[C@@H](n3cc(C)c(=O)[nH]c3=O)C[C@@H]2OP(=O)(S)OC[C@H]2O[C@@H](n3cnc4c(=O)[nH]c(N)nc43)C[C@@H]2OP(=O)(S)OC[C@H]2O[C@@H](n3cc(C)c(=O)[nH]c3=O)C[C@@H]2O)[C@@H](COP(=O)(S)O[C@H]2[C@@H](OC)[C@H](n3cnc4c(=O)[nH]c(N)nc43)O[C@@H]2COP(=O)(S)O[C@H]2C[C@H](n3cc(C)c(=O)[nH]c3=O)O[C@@H]2COP(=O)(S)O[C@H]2C[C@H](n3ccc(N)nc3=O)O[C@@H]2COP(=O)(S)O[C@H]2C[C@H](n3cc(C)c(=O)[nH]c3=O)O[C@@H]2COP(=O)(S)O[C@H]2C[C@H](n3cnc4c(N)ncnc43)O[C@@H]2COP(=O)(S)O[C@H]2C[C@H](n3cc(C)c(=O)[nH]c3=O)O[C@@H]2COP(=O)(S)O[C@@H]2C[C@@H](n3ccc(N)nc3=O)O[C@H]2CO)O[C@H]1n1cnc2c(N)ncnc21 (some centres not stated)
≥ 50%: inhibition in vivo at 10 mg/kg [3] | inhibition in vivo at 10 mg/kg [6] | inhibition in vivo at 10 mg/kg [9] | inhibition in vivo at 10 mg/kg [10] | inhibition in vivo at 10 mg/kg [11] | inhibition in vivo at 10 mg/kg [12]
active: Activity [1] | Activity [2] Dose-dependent effect | Activity [4] | Activity [8]
inactive: Activity [5] | Activity [7]

From ChEMBL document CHEMBL1140884, “Oligodeoxyribonucleotide-based antagonists for Toll-like receptors 7 and 9” (2009)
